For assay [1], the target named is Human immunodeficiency virus type 1 reverse transcriptase (Human immunodeficiency virus 1, UniProt Q72547). Kind of assay: Inhibition of HIV-1 RT RNA-dependent DNA polymerase activity expressed in Escherichia coli JM109 using [3H]TTP/ poly(rA)-oligo(dT)16 as substrate incubated for 20 mins by liquid scintillation spectrometric analysis. The procedure, abridged:
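RNA-dependent DNA polymerase reaction in 50 mM Tris-HCl pH 7.4 (37°C), 60 mM KCl, 5 mM MgCl2, with 10 µM [3H]-TTP and 40 nM poly(rA)-oligo(dT)16. Started with 10 nM RT, 20 min at 37°C. Quenched in ice-cold 10% TCA plus 20 mM sodium pyrophosphate, glass-fiber filtered, washed with TCA and ethanol. Incorporation counted by liquid scintillation.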

A short description of assay [2]: Inhibition of HIV-1 RT-RNase H activity expressed in Escherichia coli JM109 using DNA 3'-end directed cleavage measuring HTS-2 as substrate by fluorescence-based assay. The arrangement: species or system Human immunodeficiency virus 1. An outline of the steps: (§1)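 RT RNase H cleavage of fluorescein/Dabcyl-labelled RNA/DNA duplexes, with substrate in excess over RT. HTS-1 probes internal cleavage, HTS-2 DNA 3'-end-directed cleavage, and HTS-3 (fluorescein RNA annealed to Dabcyl DNA) RNA 5'-end-directed cleavage.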

Assay [3] is described as follows: Inhibition of HIV-1 RT-RNase H domain fragment expressed in Escherichia coli by fluorescence-based assay. The arrangement: species or system Human immunodeficiency virus 1.
The nature of assay [4]: Inhibition of HIV-1 RT-RNase H activity expressed in Escherichia coli JM109 using RNA 5'-end directed cleavage measuring HTS-3 as substrate by fluorescence-based assay. Set-up: species or system Human immunodeficiency virus 1. An outline of the steps:
as §1

The nature of assay [5]: Inhibition of HIV-1 RT-RNase H activity expressed in Escherichia coli JM109 using internal cleavage measuring HTS-1 as substrate by fluorescence-based assay. Set-up: species or system Human immunodeficiency virus 1. The procedure, abridged: as §1
The target in assay [6] is Human immunodeficiency virus type 1 integrase (Human immunodeficiency virus 1, UniProt Q7ZJM1, C280S/F185K). The assay is described as follows: Inhibition of full-length HIV-1 integrase F185K/C280S double mutant strand transfer activity expressed in Escherichia coli BL21(DE3) using oligo DNA as substrate preincubated for 10 mins followed by substrate addition incubated for 30 mins by plate reader analysis.
Chain of Human immunodeficiency virus type 1 integrase (Q7ZJM1 entry or part of it C280S/F185K): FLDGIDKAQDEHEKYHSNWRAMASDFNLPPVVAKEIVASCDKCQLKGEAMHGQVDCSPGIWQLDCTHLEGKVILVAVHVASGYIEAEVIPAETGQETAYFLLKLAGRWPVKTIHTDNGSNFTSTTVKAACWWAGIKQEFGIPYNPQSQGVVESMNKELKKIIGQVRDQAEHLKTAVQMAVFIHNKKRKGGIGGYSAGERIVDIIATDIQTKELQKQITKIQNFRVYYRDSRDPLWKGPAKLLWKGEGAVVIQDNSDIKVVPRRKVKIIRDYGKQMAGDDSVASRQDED

Assay [7] has as its system Human immunodeficiency virus 1. Kind of assay: Inhibition of HIV-1 RT-RNase H domain expressed in Escherichia coli JM109 at 30 uM using HTS-1 as substrate preincubated with compound/substrate for 10 mins followed by MgCl2 addition incubated for 10 mins by fluorescence-based assay. An outline of the steps:
(§2)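 Order-of-addition RNase H assay, HIV-1 RT in this format. Final conditions: 100 nM RT, 250 nM HTS-1 RNA/DNA duplex, 6 mM MgCl2, 30 µM inhibitor, 1% DMSO. RT is pre-incubated 10 min at 37 °C with the specified components. Missing components are then added and the reaction runs 10 min at 37 °C. Fluorescence signal is corrected against a DMSO-only control. Mean ± SD of two independent experiments.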

Assay [8] has as its system Human immunodeficiency virus 1. The assay is described as follows: Inhibition of HIV-1 RT-RNase H domain expressed in Escherichia coli JM109 at 30 uM using HTS-1 as substrate preincubated with substrate for 10 mins followed by compound/MgCl2 addition incubated for 2 mins by fluorescence-based assay. The procedure, abridged: (§3)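 Excess-RT order-of-addition RNase H assay. RT is pre-incubated 10 min at 37 °C with inhibitor or with substrate. Remaining components are added and the reaction runs 2 min at 37 °C. Fluorescence is DMSO-control corrected. Mean ± SD of two independent experiments.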

For assay [9], the system named is Human immunodeficiency virus 1. The assay is described as follows: Inhibition of HIV-1 RT-RNase H domain expressed in Escherichia coli JM109 at 30 uM using HTS-1 as substrate preincubated for 10 mins followed by substrate/MgCl2 addition incubated for 2 mins by fluorescence-based assay. The procedure, abridged: as §3
Assay [10] concerns Human immunodeficiency virus 1. The assay is described as follows: Inhibition of HIV-1 RT-RNase H domain expressed in Escherichia coli JM109 at 30 uM using HTS-1 as substrate preincubated with compound and MgCl2 for 10 mins followed by substrate addition incubated for 10 mins by fluorescence-based assay. The procedure, abridged:
as §2

For assay [11], the system named is Human immunodeficiency virus 1. Kind of assay: Inhibition of HIV-1 RT-RNase H domain expressed in Escherichia coli JM109 at 30 uM using HTS-1 as substrate preincubated for 10 mins followed by substrate/MgCl2 addition incubated for 10 mins by fluorescence-based assay. The procedure, abridged: as §2
For assay [12], the system named is Human immunodeficiency virus 1. The assay is described as follows: Inhibition of HIV-1 RT-RNase H domain expressed in Escherichia coli JM109 at 30 uM using HTS-1 as substrate preincubated with substrate for 10 mins followed by compound/MgCl2 addition incubated for 10 mins by fluorescence-based assay. The procedure, abridged:
as §2

Where only a bound is given, the exact number is not on record here.

Turning to `O=C(O)c1cn(Cc2ccccc2-c2ccccc2)cc(O)c1=O`, the IC50 in assay [1] is greater than 25 µM; in assay [2], 25 µM; in assay [3], 5.1 µM; in [4], greater than 25 µM; in [5], 7.7 µM; in assay [6] it was 17 µM.
On to `O=C(O)c1cn(Cc2cccc(C(F)(F)F)c2)cc(O)c1=O`, for which the half-inhibitory concentration (IC50) in [1], in [2] and in [4] was greater than 25 µM each time.
For the compound `O=C(O)c1c[nH]cc(O)c1=O`, the IC50 in [1] was greater than 25 µM; in [2] it was greater than 25 µM; in [3] it was 22 µM; in assay [4] it was greater than 25 µM; in assay [5], greater than 25 µM; in assay [6] it was greater than 100 µM.
Turning to `NS(=O)(=O)c1ccc(-c2ccc(Cn3cc(O)c(=O)c(C(=O)O)c3)cc2)cc1`, the IC50 is 1.2 µM in assay [1]; 1.5 µM in assay [2]; 1.3 µM in [3]; 1 µM in assay [4]; 0.65 µM in assay [5]; greater than 100 µM in [6]. The inhibition in assay [7] amounted to 68%; in assay [8] it was 80%; in [9], 92%; in [10] it was 79%; in [11], 97%; in [12], 14%.
`O=C(O)c1cn(Cc2ccc(Cl)c(Cl)c2)cc(O)c1=O`: the IC50 in assay [1] is greater than 25 µM; in assay [2] it was greater than 25 µM; in [3] it was 4.7 µM; in assay [4], greater than 25 µM; in [5], 14 µM; in assay [6], 36 µM.
Regarding `O=C(O)c1ccc(Cn2cc(O)c(=O)c(C(=O)O)c2)cc1`, the IC50 in assay [1] is greater than 25 µM; in assay [2], greater than 25 µM; in [3] it was 14 µM; in assay [4] it was greater than 25 µM; in [5] it was greater than 25 µM; in [6], greater than 100 µM.
For the compound `O=C(O)c1cn(Cc2ccc(Cl)cc2Cl)cc(O)c1=O`, the IC50 was greater than 25 µM in [1]; greater than 25 µM in assay [2]; 4.2 µM in [3]; greater than 25 µM in [4]; 12 µM in [5]; 25 µM in assay [6].
In the case of `O=C(O)c1cn(CC2(c3ccccc3)CCCC2)cc(O)c1=O`, the IC50 in [1] came to 1.8 µM; in assay [2] it was 5.1 µM; in [3], 8.2 µM; in [4], 4.9 µM; in [5], 1.5 µM; in assay [6], 14 µM. Moreover, the inhibition in assay [7] is 38%; in assay [8] it was 15%; in assay [9], 42%; in [10], 84%; in [11], 75%; in [12], 18%.
With `CS(=O)(=O)c1ccc(Cn2cc(O)c(=O)c(C(=O)O)c2)cc1`, the IC50 in assay [1] was greater than 25 µM; in assay [2], greater than 25 µM; in [3] it was 25 µM; in [4] it was greater than 25 µM; in assay [5] it was greater than 25 µM; in [6], greater than 100 µM.
As for `CC(c1cccc2ccccc12)n1cc(O)c(=O)c(C(=O)O)c1` (stereo not drawn), the IC50 in [1] was 19 µM; in assay [2], greater than 25 µM; in assay [3], 3.7 µM; in assay [4], 13 µM; in assay [5], 7 µM; in assay [6], 2.26 µM.
`COc1ccc(Cn2cc(O)c(=O)c(C(=O)O)c2)cc1` displayed a half-maximal inhibitory concentration (IC50) in assay [1] greater than 25 µM. Moreover, the inhibition in [7] was found to be 27%; in [8] it was 58%; in [9], 70%; in assay [10], 52%; in assay [11] it was 69%; in assay [12], 21%.
Consider `Cc1cc(Cn2cc(O)c(=O)c(C(=O)O)c2)ccc1F`, for which the half-maximal inhibitory concentration (IC50) is greater than 25 µM in assay [1]; greater than 25 µM in assay [2]; 9.8 µM in assay [3]; greater than 25 µM in [4]; 17 µM in [5]; greater than 100 µM in assay [6].
For the compound `CCOC(=O)c1cn(Cc2ccc(F)cc2)cc(O)c1=O`, the IC50 in assay [1] was greater than 25 µM; in [2] it was greater than 25 µM; in assay [3], greater than 25 µM; in assay [4], greater than 25 µM; in assay [5] it was greater than 25 µM; in assay [6], greater than 100 µM.
Consider `O=C(O)c1cn(Cc2ccc(-c3cnc4ccccc4c3)cc2)cc(O)c1=O`, for which the inhibition in [7] was 66%; in assay [8], 74%; in assay [9] it was 91%; in assay [10], 68%; in [11], 95%; in assay [12], 50%. Besides, the IC50 in assay [5] was determined as 0.9 µM.
`O=C(O)c1cn(Cc2ccncc2)cc(O)c1=O`: the half-maximal inhibitory concentration (IC50) in [1] is greater than 25 µM; in [2] it was greater than 25 µM; in assay [3], greater than 25 µM; in [4], greater than 25 µM; in assay [5], greater than 25 µM; in [6], greater than 100 µM.
For the compound `O=C(O)c1cn(Cc2ccc(Br)cc2)cc(O)c1=O`, the concentration for half-maximal inhibition (IC50) in [1] was greater than 25 µM; in assay [2], greater than 25 µM; in assay [3] it was greater than 25 µM; in [4] it was greater than 25 µM; in [5], greater than 25 µM; in assay [6], greater than 100 µM.
For the compound `O=C(O)c1cn(Cc2ccc(F)cc2F)cc(O)c1=O`, the 50% inhibitory concentration (IC50) in [1] is greater than 25 µM; in [2], greater than 25 µM; in assay [3], 6.8 µM; in [4] it was greater than 25 µM; in assay [5], 13 µM; in assay [6], greater than 100 µM.
As for `NCc1ccc(-c2ccc(Cn3cc(O)c(=O)c(C(=O)O)c3)cc2)cc1`, the concentration for half-maximal inhibition (IC50) was 3.2 µM in assay [1]; 4.4 µM in assay [2]; 4.4 µM in assay [3]; 3.9 µM in assay [4]; 7.79 µM in [6].
Turning to `O=C(O)c1cn(Cc2ccccc2)cc(O)c1=O`, the IC50 in assay [1] is greater than 25 µM; in [2] it was greater than 25 µM; in [3], 11 µM; in assay [4], greater than 25 µM; in assay [5] it was greater than 25 µM; in assay [6] it was 35 µM.
Consider `O=C(O)c1cn(Cc2ccc(F)c(Cl)c2)cc(O)c1=O`, for which the IC50 in assay [1] was greater than 25 µM; in assay [2], greater than 25 µM; in assay [3], 9.8 µM; in assay [4] it was greater than 25 µM; in assay [5] it was 18 µM; in assay [6], 44.5 µM.
Take `O=C(O)c1cn(-c2ccccc2)cc(O)c1=O`: the IC50 is greater than 25 µM in [1]; greater than 25 µM in [2]; greater than 25 µM in assay [3]; greater than 25 µM in assay [4]; greater than 25 µM in assay [5]; 37 µM in [6].
`CC(c1ccc(F)cc1)n1cc(O)c(=O)c(C(=O)O)c1` (stereo not drawn): the IC50 is greater than 25 µM in assay [1]; greater than 25 µM in assay [2]; 5.3 µM in assay [3]; greater than 25 µM in [4]; 16 µM in assay [5]; 34 µM in assay [6].
On to `O=C(O)c1cn(Cc2ccc(F)cc2)cc(O)c1=O`, for which the IC50 was greater than 25 µM in assay [1]; greater than 25 µM in assay [2]; 7.8 µM in assay [3]; greater than 25 µM in [4]; 17 µM in assay [5]; 35 µM in [6].
Turning to `NC(=O)c1cn(Cc2ccc(F)cc2)cc(O)c1=O`, the IC50 in assay [1] was greater than 25 µM; in [2], greater than 25 µM; in assay [3] it was 6.8 µM; in assay [4], greater than 25 µM; in assay [5] it was 12 µM; in assay [6], 32 µM.
Take `O=C(O)c1cn(Cc2ccc(Cl)cc2)cc(O)c1=O`: the 50% inhibitory concentration (IC50) in assay [1], in assay [2] and in assay [4] was greater than 25 µM throughout.
`O=C(O)c1cn(Cc2ccc(-c3cccnc3)cc2)cc(O)c1=O` came in with a half-maximal inhibitory concentration (IC50) in assay [1] greater than 25 µM.

For the origin of these results see ChEMBL document CHEMBL3817772, “Design, Synthesis, and Biological Evaluations of Hydroxypyridonecarboxylic Acids as Inhibitors of HIV Reverse Transcriptase Associated RNase H” (J Med Chem, 2016).
